Measurements published in paper PMC10239344 (ChemMedChem, 2023).
pIC50, pKi: −log10 of the molar value. Where two headings read alike, the source gives them in different places.

Tests used:
[1] = biological target: T1, K. pneumoniae LpxH (KpLpxH) (Klebsiella pneumoniae subsp. pneumoniae, UniProt A6T5R0); conditions: cited from earlier work; for Percentage Activity of KpLpxH (vi/v0) / Percentage Inhibition of KpLpxH: 0.1 μM inhibitor, previously reported
T1 sequence (A6T5R0 1-240): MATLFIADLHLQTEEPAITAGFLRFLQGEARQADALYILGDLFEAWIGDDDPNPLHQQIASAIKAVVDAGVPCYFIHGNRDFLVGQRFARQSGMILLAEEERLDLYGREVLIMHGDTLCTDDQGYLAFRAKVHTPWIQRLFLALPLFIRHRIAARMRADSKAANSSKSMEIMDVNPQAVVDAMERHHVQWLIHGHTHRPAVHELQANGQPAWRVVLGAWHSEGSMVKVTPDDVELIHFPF

[2] = biological target: T1, K. pneumoniae LpxH (KpLpxH); experiment: LpxE-coupled malachite green LpxH activity assay; assay type: biochemical
Outline: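 Enzyme/inhibitor and substrate mixes were preincubated 10 min at 37 °C, then combined (final 100 μM UDP-DAGn, 10 ng/mL enzyme). Aliquots were EDTA-quenched, then A. aeolicus LpxE 5 μg/mL was added for 30 min at 37 °C. Formic acid stop; malachite green A620. Triplicates; activity normalized to DMSO control; IC50 fit converted to competitive KI.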

| SMILES | Percentage Activity of KpLpxH (vi/v0) [1] | Percentage Inhibition of KpLpxH [1] | Percentage Activity of KpLpxH (vi/v0) ([1]; listed as 2 (JH-LPH-33)) | pIC50 ([1]; read-out: IC50 of KpLpxH inhibition, reported value) | pKi ([1]; read-out: KI for KpLpxH, reported value) | Percentage Inhibition of KpLpxH ([2]; 0.1 μM inhibitor) | pKi ([2]; read-out: KI for KpLpxH, from IC50, competitive binding mode, KM 68.1 μM) |
| --- | --- | --- | --- | --- | --- | --- | --- |
| CC(=O)N1CCc2cc(S(=O)(=O)N3CCN(c4cccc(C(F)(F)F)c4)CC3)ccc21 [Compound 1] | 78^[16] % | 22^[16] % | – | – | – | – | – |
| CC(=O)N1CCc2cc(S(=O)(=O)N3CCN(c4cc(Cl)cc(C(F)(F)F)c4)CC3)ccc21 [Compound 2] | 21% | 79^[16] % | 21^[16] % | 7.59 | 8.00 | – | – |
| O=C(CCCCCNC(=O)Nc1ccc(S(=O)(=O)N2CCN(c3cc(Cl)cc(C(F)(F)F)c3)CC2)cc1)NO [Compound 13] | – | – | – | – | – | 97% | 8.51 |
